Results from different studies.
Protocols differ between the studies behind these lines.
Cell line: MRC5
Read-out: cell growth or viability

SMILES	technique	tested at	time	measurement	value
COC(=O)N[C@H](C(=O)N1CCC[C@H]1c1nc(-c2ccc(-c3ccc(-c4c[nH]c([C@@H]5CCCN5C(=O)[C@@H](NC(=O)OC)C(C)C)n4)cc3)cc2)c[nH]1)C(C)C			5 days	CC50	29 µM
Cc1cn([C@@H]2C[C@H](O)[C@@H](CNC(=O)Nc3ccc(OCc4ccccc4)cc3)O2)c(=O)[nH]c1=O				CC50	> 50 µM
COc1ccc(CN2C[C@H]3CC[C@@H]4[C@]5(C)COC(C)(C)O[C@@H]5CC[C@@]4(C)[C@@H]3C[C@@H]2C2=CCOC2=O)cc1	ATP luminescence	25 µM	72 h	cell death	5.1%
Cc1cn([C@@H]2C[C@H](O)[C@@H](CNC(=O)Nc3ccc(N4CCCCC4)cc3)O2)c(=O)[nH]c1=O				CC50	> 50 µM
COc1c2ccoc2c(OCC=C(C)C)c2oc(=O)ccc12	MTT		24 h	IC50	> 100 µM
CCCCN1C[C@H]2CC[C@@H]3[C@](C)(COC(C)=O)[C@H](OC(C)=O)CC[C@@]3(C)[C@@H]2C[C@@H]1C1=CCOC1=O	ATP luminescence	25 µM	72 h	cell death	-6%
O=C(C=C[c-]1cccc1)c1ccc[nH]1.[Fe+2].c1cc[cH-]c1	MTT	100 µM		viability	~100%
CC(C)=CCC/C(C)=C/COc1ccc2ccc(=O)oc2c1	MTT		24 h	IC50	68.9 µM
